{"source": "ChEMBL document CHEMBL2440064", "about": "“Synthesis and biological evaluation of 2-amino-5-aryl-3-benzylthiopyridine scaffold based potent c-Met inhibitors” (Bioorg Med Chem, 2013)", "key": {"[1]": {"molecular_target": "T1, Hepatocyte growth factor receptor (Homo sapiens, UniProt P08581)", "T1 sequence (P08581 whole entry)": "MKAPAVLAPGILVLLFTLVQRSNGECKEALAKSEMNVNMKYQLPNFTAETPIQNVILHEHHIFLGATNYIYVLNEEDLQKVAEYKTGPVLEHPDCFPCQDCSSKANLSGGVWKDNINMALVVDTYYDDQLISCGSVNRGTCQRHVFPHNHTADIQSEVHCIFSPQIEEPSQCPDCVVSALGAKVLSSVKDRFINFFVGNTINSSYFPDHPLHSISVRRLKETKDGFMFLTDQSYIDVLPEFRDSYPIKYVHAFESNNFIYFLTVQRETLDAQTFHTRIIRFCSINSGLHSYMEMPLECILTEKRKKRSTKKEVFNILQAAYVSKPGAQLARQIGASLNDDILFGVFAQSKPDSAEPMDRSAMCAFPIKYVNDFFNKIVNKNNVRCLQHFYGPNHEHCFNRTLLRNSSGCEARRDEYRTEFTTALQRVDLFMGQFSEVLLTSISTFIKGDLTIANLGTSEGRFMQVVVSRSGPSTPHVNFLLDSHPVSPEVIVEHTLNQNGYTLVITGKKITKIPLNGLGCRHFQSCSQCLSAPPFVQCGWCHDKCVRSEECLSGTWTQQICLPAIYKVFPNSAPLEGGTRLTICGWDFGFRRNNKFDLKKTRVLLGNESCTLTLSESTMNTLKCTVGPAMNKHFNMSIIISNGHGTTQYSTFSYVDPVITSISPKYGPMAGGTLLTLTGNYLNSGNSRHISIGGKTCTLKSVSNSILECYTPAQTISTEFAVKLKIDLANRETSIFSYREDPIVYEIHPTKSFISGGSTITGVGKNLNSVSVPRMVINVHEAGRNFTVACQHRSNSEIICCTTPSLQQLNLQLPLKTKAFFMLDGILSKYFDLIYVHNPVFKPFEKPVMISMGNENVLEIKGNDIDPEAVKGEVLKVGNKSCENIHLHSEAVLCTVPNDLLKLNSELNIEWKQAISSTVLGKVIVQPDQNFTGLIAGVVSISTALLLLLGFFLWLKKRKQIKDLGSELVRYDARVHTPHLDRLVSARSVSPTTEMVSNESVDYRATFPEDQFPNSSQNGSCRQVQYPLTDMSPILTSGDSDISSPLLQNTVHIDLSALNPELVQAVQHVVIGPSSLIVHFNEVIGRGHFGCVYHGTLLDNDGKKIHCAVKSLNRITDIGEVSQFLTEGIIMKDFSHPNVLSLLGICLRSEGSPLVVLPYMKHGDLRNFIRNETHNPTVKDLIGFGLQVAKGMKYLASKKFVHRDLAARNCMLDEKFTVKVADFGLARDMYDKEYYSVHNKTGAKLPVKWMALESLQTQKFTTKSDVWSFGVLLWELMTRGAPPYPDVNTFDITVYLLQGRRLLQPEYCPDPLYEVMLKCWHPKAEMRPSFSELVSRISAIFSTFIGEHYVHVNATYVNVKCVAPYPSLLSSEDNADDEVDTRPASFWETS", "assay": "Inhibition of c-Met phosphorylation in human MKN45 cells after 2 hrs by Western blotting analysis", "assay_type": "cell-based", "conditions": "MKN-45", "how_it_was_run": "(§1)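 Cells grown under regular conditions to exponential phase, exposed to compound at indicated concentrations for 2 h at 37°C, lysed in 1× SDS sample buffer. Lysates resolved on 10% SDS-PAGE and transferred to nitrocellulose for immunoblotting.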"}, "[2]": {"molecular_target": "T1, Hepatocyte growth factor receptor", "assay": "Inhibition of c-Met phosphorylation in human SNU5 cells after 2 hrs by Western blotting analysis", "assay_type": "cell-based", "conditions": "SNU-5", "how_it_was_run": "as §1"}, "MCF7": {"test_system": "MCF7", "assay": "Antiproliferative activity against human MCF7 cells after 72 hrs", "conditions": "MCF7, 72 h"}, "[3]": {"molecular_target": "ALK tyrosine kinase receptor (Homo sapiens, UniProt Q9UM73)", "assay": "Inhibition of ALK (unknown origin) using poly (Glu, Tyr) 4:1 as substrate after 60 mins by ELISA", "how_it_was_run": "(§2)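 ELISA on wells precoated with 20 µg/mL poly(Glu,Tyr)4:1. Purified kinase with 10 µmol/L ATP in 50 mM HEPES pH 7.4, 50 mM MgCl₂, 0.5 mM MnCl₂, 0.2 mM Na₃VO₄, 1 mM DTT; 1% DMSO vehicle. 60 min at 37°C. Phosphotyrosine detected with PY99 antibody, then HRP anti-mouse IgG and o-phenylenediamine/H₂O₂, A490. Inhibition = [1−(A490/A490 control)]×100%; IC50 from curves.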"}, "MKN-45 [4]": {"test_system": "MKN-45", "assay": "Induction of cell cycle arrest in human MKN45 cells assessed as accumulation at G1 phase at 1 uM after 24 hrs by propidium iodide staining-based FACS analysis (reference value: 39.1%)", "assay_type": "functional"}, "[5]": {"molecular_target": "Tyrosine-protein kinase receptor UFO (Homo sapiens, UniProt P30530)", "assay": "Inhibition of AXL (unknown origin) using poly (Glu, Tyr) 4:1 as substrate after 60 mins by ELISA", "how_it_was_run": "as §2"}, "Ephrin type-A receptor 2": {"molecular_target": "Ephrin type-A receptor 2 (Homo sapiens, UniProt P29317)", "sequence (P29317 whole entry)": "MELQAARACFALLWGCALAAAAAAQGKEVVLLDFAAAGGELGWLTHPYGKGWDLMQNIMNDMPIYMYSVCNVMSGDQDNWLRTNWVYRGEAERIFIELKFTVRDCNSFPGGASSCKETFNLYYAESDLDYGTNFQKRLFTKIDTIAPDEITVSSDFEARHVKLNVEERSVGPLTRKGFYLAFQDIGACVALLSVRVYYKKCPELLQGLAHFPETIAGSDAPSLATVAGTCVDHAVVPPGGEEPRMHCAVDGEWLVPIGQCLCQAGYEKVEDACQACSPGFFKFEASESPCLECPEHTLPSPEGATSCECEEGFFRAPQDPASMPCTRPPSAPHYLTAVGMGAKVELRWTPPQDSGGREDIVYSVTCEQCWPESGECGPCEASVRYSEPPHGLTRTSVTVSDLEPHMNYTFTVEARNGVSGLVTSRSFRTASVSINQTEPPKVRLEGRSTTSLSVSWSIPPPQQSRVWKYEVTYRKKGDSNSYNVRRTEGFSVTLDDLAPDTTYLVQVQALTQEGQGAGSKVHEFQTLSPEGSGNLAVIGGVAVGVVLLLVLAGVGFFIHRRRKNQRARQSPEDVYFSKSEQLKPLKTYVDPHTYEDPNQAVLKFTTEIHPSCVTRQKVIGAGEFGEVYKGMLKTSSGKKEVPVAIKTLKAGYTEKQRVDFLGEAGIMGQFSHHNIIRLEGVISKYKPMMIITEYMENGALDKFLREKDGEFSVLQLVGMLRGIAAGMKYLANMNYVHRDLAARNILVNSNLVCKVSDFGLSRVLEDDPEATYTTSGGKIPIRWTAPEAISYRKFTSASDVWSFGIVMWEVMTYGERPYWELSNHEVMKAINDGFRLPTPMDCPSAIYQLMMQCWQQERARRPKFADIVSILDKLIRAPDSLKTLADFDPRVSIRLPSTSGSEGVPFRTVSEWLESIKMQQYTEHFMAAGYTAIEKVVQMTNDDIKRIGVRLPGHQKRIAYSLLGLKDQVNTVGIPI", "assay": "Inhibition of EPHA2 (unknown origin) using poly (Glu, Tyr) 4:1 as substrate after 60 mins by ELISA", "how_it_was_run": "as §2"}, "MDA-MB-231": {"test_system": "MDA-MB-231", "assay": "Antiproliferative activity against human MDA-MB-231 cells after 72 hrs", "conditions": "MDA-MB-231, 72 h"}, "SK-MEL-28": {"test_system": "SK-MEL-28", "assay": "Antiproliferative activity against human SK-MEL-28 cells after 72 hrs", "conditions": "SK-MEL-28, 72 h"}, "MKN-45 [6]": {"test_system": "MKN-45", "assay": "Antiproliferative activity against human MKN45 cells after 72 hrs", "conditions": "MKN-45, 72 h"}, "[7]": {"molecular_target": "T1, Hepatocyte growth factor receptor", "assay": "Inhibition of c-Met in gefitinib-resistant human HCC827 cells assessed as inhibition of AKT phosphorylation at 0.5 uM after 2 hrs by Western blotting analysis in presence of gefitinib", "assay_type": "cell-based", "how_it_was_run": "(§3)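 Cells grown to exponential phase, treated with compound 2 h at 37°C, lysed in 1× SDS sample buffer, resolved on 10% SDS-PAGE and transferred to nitrocellulose for immunoblotting.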"}, "[8]": {"molecular_target": "Platelet-derived growth factor receptor alpha (Homo sapiens, UniProt P16234)", "assay": "Inhibition of PDGFRalpha (unknown origin) using poly (Glu, Tyr) 4:1 as substrate after 60 mins by ELISA", "how_it_was_run": "as §2"}, "[9]": {"molecular_target": "T1, Hepatocyte growth factor receptor", "assay": "Inhibition of c-Met (unknown origin) using poly (Glu, Tyr) 4:1 as substrate after 60 mins by ELISA"}, "[10]": {"molecular_target": "Hepatocyte growth factor receptor (Canis lupus familiaris) (UniProt Q75ZY9)", "assay": "Inhibition of c-Met in MDCK cells assessed as HGF-induced cell scattering at 3 uM after 24 hrs by microscopic analysis", "assay_type": "cell-based", "how_it_was_run": "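MDCK cells plated at 1,500/well in 96-well plates and allowed to form clusters over 24 h. Then 24 h with compound plus 50 ng/mL recombinant human HGF in FBS-free medium. Fixed in 4% paraformaldehyde 15 min at room temperature, stained with 0.2% crystal violet and imaged by microscopy.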"}, "NIH3T3": {"test_system": "NIH3T3", "assay": "Antitumor activity against mouse NIH/3T3 cells expressing TPR/Met allografted in mouse assessed as tumor growth inhibition at 100 mg/kg, po qd administered for 2 weeks measured twice per week relative to vehicle-treated control", "assay_type": "functional", "conditions": "NIH3T3, 336 h, read-out: TGI", "how_it_was_run": "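Tumor fragments (1 mm³) implanted s.c. in right flank of nude mice by trocar. Randomized at 100–150 mm³ tumor volume. Dosed orally 7 days/week for 2 weeks; vehicle controls. Calipers twice weekly; TV = length×width²/2. Inhibition = 100%×{1−[(T day14−T day0)/(C day14−C day0)]}. n = 6/group, Student's t-test.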"}, "[11]": {"molecular_target": "Epidermal growth factor receptor (Homo sapiens, UniProt P00533)", "conditions": "HCC827, at 0.5 µM"}, "[12]": {"molecular_target": "T1, Hepatocyte growth factor receptor", "assay": "Inhibition of c-Met in human MKN45 cells assessed as inhibition of p44/42 phosphorylation at 0.16 to 20 uM after 2 hrs by Western blotting analysis", "assay_type": "cell-based", "conditions": "MKN-45", "how_it_was_run": "as §3"}, "SNU-5": {"test_system": "SNU-5", "assay": "Antiproliferative activity against human SNU5 cells after 72 hrs", "conditions": "SNU-5, 72 h"}, "[13]": {"molecular_target": "TPR/MET fusion protein (Mus musculus) (UniProt P16056+F6ZDS4)", "assay": "Inhibition of TPR/Met in mouse NIH3T3 cells assessed as inhibition of p44/42 phosphorylation at 0.08 to 10 uM after 2 hrs by Western blotting analysis", "assay_type": "cell-based", "how_it_was_run": "as §3"}, "[14]": {"molecular_target": "Platelet-derived growth factor receptor beta (Homo sapiens, UniProt P09619)", "assay": "Inhibition of PDGFRbeta (unknown origin) using poly (Glu, Tyr) 4:1 as substrate after 60 mins by ELISA", "how_it_was_run": "as §2"}, "[15]": {"assay": "Oral bioavailability in rat at 10 mg/kg", "assay_type": "ADME, organism-based", "conditions": "in vivo", "how_it_was_run": "(§4)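 Rats given a single iv dose (2 mg/kg) or a single po dose (10 mg/kg).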"}, "[16]": {"assay": "Volume of distribution in rat at 2 mg/kg, iv and 10 mg/kg, po", "assay_type": "ADME, organism-based", "conditions": "in vivo", "how_it_was_run": "as §4"}, "HCT-116": {"test_system": "HCT-116", "assay": "Antiproliferative activity against human HCT116 cells after 72 hrs", "conditions": "HCT-116, 72 h"}, "[17]": {"molecular_target": "T1, Hepatocyte growth factor receptor", "assay": "Inhibition of c-Met phosphorylation in gefitinib-resistant human HCC827 cells at 0.5 uM after 2 hrs by Western blotting analysis", "assay_type": "cell-based", "how_it_was_run": "as §3"}, "[18]": {"molecular_target": "Vascular endothelial growth factor receptor 2 (Homo sapiens, UniProt P35968)", "sequence (P35968 whole entry)": "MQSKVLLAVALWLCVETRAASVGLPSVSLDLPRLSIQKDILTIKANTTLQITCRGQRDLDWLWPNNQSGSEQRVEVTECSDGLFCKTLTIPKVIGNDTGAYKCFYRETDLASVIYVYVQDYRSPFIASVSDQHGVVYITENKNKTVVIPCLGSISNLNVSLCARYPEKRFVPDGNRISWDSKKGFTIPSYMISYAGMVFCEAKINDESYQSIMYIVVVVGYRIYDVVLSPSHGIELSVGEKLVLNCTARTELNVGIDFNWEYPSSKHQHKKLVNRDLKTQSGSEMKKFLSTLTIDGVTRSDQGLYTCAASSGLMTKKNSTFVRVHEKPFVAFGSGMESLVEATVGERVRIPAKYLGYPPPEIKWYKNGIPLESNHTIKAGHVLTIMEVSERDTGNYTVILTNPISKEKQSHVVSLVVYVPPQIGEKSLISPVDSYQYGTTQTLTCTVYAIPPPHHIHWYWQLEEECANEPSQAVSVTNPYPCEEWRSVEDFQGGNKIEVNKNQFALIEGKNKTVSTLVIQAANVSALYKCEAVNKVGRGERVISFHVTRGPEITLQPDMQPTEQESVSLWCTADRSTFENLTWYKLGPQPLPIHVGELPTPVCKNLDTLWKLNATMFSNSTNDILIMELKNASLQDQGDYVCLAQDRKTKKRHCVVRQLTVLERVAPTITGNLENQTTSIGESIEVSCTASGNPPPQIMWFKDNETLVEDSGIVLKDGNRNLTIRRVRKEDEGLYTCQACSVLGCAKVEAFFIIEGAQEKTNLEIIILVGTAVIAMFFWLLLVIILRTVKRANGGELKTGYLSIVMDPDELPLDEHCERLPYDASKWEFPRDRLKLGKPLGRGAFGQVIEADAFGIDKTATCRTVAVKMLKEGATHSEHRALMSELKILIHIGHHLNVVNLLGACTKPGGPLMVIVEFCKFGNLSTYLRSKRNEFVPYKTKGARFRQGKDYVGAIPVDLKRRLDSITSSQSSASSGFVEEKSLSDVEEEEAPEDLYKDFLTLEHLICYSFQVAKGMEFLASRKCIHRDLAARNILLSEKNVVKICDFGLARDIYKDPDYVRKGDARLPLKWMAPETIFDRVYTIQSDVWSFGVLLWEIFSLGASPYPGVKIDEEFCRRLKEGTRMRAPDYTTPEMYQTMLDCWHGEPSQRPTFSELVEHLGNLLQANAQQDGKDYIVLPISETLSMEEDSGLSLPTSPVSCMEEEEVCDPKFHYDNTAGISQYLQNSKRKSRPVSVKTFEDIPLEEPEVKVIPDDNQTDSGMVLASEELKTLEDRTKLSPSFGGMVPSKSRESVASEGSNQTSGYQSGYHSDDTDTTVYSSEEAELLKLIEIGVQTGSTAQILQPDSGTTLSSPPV", "assay": "Inhibition of KDR (unknown origin) using poly (Glu, Tyr) 4:1 as substrate after 60 mins by ELISA", "how_it_was_run": "as §2"}, "[19]": {"molecular_target": "T1, Hepatocyte growth factor receptor", "assay": "Inhibition of c-Met in gefitinib-resistant human HCC827 cells assessed as inhibition of p44/42 phosphorylation at 0.5 uM after 2 hrs by Western blotting analysis", "assay_type": "cell-based", "how_it_was_run": "as §3"}, "[20]": {"molecular_target": "Fibroblast growth factor receptor 1 (Homo sapiens, UniProt P11362)", "sequence (P11362 whole entry)": "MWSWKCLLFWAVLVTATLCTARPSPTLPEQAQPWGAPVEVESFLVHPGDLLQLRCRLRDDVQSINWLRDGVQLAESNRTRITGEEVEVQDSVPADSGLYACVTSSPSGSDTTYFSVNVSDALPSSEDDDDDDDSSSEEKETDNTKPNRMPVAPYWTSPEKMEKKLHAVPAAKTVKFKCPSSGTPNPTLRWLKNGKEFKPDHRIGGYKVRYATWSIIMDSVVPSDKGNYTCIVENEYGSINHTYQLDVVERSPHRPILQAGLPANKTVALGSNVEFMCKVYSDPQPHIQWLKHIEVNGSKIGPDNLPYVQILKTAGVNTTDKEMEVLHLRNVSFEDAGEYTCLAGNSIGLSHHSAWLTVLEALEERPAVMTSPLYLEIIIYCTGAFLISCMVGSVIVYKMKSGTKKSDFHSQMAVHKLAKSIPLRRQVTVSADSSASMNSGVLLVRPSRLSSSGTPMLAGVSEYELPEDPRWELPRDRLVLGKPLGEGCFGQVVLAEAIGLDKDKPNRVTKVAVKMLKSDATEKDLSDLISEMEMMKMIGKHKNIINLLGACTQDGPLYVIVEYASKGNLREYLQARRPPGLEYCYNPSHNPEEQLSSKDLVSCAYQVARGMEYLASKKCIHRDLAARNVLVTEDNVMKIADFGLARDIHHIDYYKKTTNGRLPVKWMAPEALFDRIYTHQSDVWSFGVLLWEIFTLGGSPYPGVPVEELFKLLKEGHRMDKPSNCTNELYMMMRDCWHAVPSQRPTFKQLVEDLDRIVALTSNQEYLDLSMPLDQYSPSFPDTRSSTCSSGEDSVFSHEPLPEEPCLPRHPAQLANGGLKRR", "assay": "Inhibition of FGFR1 (unknown origin) using poly (Glu, Tyr) 4:1 as substrate after 60 mins by ELISA", "how_it_was_run": "as §2"}, "[21]": {"molecular_target": "T1, Hepatocyte growth factor receptor", "assay": "Inhibition of c-Met in gefitinib-resistant human HCC827 cells assessed as inhibition of AKT phosphorylation at 0.5 uM after 2 hrs by Western blotting analysis", "assay_type": "cell-based", "how_it_was_run": "as §3"}, "[22]": {"assay": "Clearance in rat at 2 mg/kg, iv and 10 mg/kg, po", "assay_type": "ADME, organism-based", "conditions": "in vivo", "how_it_was_run": "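Rat pharmacokinetics after a single intravenous dose (2 mg/kg) and a single oral dose (10 mg/kg).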"}}, "note": "The source made the active and inactive calls. The rule behind the calls is not given here.", "data": [{"compound": "C[C@@H](Sc1cc(-c2cnn(C3CCNCC3)c2)cnc1N)c1c(Cl)ccc(F)c1Cl", "values": [{"measurement": "inhibition", "setting": "[1]", "value": "Dose-dependent effect"}, {"measurement": "inhibition", "setting": "[2]", "value": "Dose-dependent effect"}, {"measurement": "IC50", "setting": "MCF7", "value": 11600, "unit": "nM"}, {"measurement": "IC50", "setting": "[3]", "value": 349, "unit": "nM"}, {"measurement": "Activity", "setting": "MKN-45 [4]", "value": 60.1, "unit": "%"}, {"measurement": "IC50", "setting": "[5]", "value": 446, "unit": "nM"}, {"measurement": "IC50", "setting": "Ephrin type-A receptor 2", "value": "> 1000", "unit": "nM"}, {"measurement": "IC50", "setting": "MDA-MB-231", "value": 12100, "unit": "nM"}, {"measurement": "IC50", "setting": "SK-MEL-28", "value": 9310, "unit": "nM"}, {"measurement": "IC50", "setting": "MKN-45 [6]", "value": 290, "unit": "nM"}, {"measurement": "inhibition", "setting": "[7]", "value": "Active"}, {"measurement": "IC50", "setting": "[8]", "value": "> 1000", "unit": "nM"}, {"measurement": "IC50", "setting": "[9]", "value": 7.7, "unit": "nM"}, {"measurement": "inhibition", "setting": "[10]", "value": "Active"}, {"measurement": "inhibition in vivo at 100 mg/kg", "setting": "NIH3T3", "value": 45.5, "unit": "%"}, {"measurement": "inhibition", "setting": "[11]", "value": "Active"}, {"measurement": "inhibition", "setting": "[12]", "value": "Active"}, {"measurement": "IC50", "setting": "SNU-5", "value": 190, "unit": "nM"}, {"measurement": "inhibition", "setting": "[13]", "value": "Active"}, {"measurement": "IC50", "setting": "[14]", "value": "> 1000", "unit": "nM"}, {"measurement": "bioavailability", "setting": "[15]", "value": 12.8, "unit": "%"}, {"measurement": "Vd", "setting": "[16]", "value": 20, "unit": "L/kg"}, {"measurement": "IC50", "setting": "HCT-116", "value": 14300, "unit": "nM"}, {"measurement": "inhibition", "setting": "[17]", "value": "Active"}, {"measurement": "IC50", "setting": "[18]", "value": "> 1000", "unit": "nM"}, {"measurement": "inhibition", "setting": "[19]", "value": "inactive"}, {"measurement": "IC50", "setting": "[20]", "value": "> 1000", "unit": "nM"}, {"measurement": "inhibition", "setting": "[21]", "value": "inactive"}, {"measurement": "clearance", "setting": "[22]", "value": 53, "unit": "mL/min/kg"}]}]}
